These results are taken from ChEMBL document CHEMBL3526051 (Drug Metab Dispos, 2012).

Usually IC50 stands for the midpoint of a concentration-inhibition curve. A high value points to lower potency.

One data set has as its target Histone deacetylase 1 (Homo sapiens, UniProt Q13547). The experiment in a line: Inhibition of HDAC1 (unknown origin) expressed in HEK293 cells using [3H]acetylated human histone H4 peptide as substrate by scintillation counting. The class given is cell-based.
Data set [1] has as its target T1, Protein deacetylase HDAC6 (Homo sapiens, UniProt Q9UBN7).
T1 sequence (Q9UBN7 whole entry): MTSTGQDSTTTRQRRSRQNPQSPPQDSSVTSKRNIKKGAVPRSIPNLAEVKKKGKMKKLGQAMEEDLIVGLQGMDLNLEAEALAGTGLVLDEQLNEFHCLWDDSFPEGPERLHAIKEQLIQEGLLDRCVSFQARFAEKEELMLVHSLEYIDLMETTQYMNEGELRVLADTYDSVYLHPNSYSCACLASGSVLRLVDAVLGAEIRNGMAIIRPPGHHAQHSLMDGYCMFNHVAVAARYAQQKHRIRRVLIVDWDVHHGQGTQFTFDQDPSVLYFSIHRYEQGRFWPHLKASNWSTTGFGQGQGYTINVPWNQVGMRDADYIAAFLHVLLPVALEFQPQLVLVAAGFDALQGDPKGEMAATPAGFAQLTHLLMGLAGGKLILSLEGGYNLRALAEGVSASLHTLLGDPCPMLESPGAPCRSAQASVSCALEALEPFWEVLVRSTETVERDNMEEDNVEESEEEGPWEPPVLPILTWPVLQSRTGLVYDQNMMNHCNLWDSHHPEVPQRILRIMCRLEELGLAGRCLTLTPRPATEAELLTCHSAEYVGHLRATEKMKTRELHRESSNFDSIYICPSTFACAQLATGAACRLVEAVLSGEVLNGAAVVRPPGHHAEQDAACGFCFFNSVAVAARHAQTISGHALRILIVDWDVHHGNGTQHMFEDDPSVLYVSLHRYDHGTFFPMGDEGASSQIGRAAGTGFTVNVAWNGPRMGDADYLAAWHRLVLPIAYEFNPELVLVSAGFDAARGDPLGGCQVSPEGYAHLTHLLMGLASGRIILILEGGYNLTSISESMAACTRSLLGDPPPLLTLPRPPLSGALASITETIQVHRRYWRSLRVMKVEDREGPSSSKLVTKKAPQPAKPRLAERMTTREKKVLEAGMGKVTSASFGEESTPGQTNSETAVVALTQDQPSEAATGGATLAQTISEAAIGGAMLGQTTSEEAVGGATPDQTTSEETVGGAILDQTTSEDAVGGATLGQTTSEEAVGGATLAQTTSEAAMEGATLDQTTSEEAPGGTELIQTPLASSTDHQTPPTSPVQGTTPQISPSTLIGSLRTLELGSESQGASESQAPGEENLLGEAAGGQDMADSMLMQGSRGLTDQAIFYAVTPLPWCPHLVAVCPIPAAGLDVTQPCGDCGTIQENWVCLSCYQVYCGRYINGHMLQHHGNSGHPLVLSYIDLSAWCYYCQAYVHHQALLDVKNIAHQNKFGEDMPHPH
The experiment in a line: Inhibition of HDAC6 (unknown origin) expressed in HEK293 cells using [3H]acetylated human histone H4 peptide as substrate by scintillation counting.

In a further data set the target is T2, Histone deacetylase 8 (Homo sapiens, UniProt Q9BY41).
T2 sequence (Q9BY41 whole entry): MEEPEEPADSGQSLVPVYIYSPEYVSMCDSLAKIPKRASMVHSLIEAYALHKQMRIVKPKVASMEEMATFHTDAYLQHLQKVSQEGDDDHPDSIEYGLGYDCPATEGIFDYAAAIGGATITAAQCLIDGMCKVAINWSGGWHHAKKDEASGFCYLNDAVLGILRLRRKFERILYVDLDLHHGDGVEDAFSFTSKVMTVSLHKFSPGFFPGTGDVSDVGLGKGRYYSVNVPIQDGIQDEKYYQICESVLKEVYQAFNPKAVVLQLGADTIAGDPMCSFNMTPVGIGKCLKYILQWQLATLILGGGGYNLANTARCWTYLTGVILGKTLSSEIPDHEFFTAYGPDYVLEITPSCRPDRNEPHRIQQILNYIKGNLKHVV
The experiment in a line: Inhibition of his-strep-tagged HDAC8 (unknown origin) expressed in SF9 cells using [3H]acetylated human histone H4 peptide as substrate by scintillation counting.

The target in a further data set is Histone deacetylase 2 (Homo sapiens, UniProt Q92769). The data set is described as follows: Inhibition of flag-tagged HDAC2 (unknown origin) expressed in SF21 cells using [3H]acetylated human histone H4 peptide as substrate by scintillation counting.
Another data set deals with Histone deacetylase 3 (Homo sapiens, UniProt O15379). The data set is described as follows: Inhibition of HDAC3 (unknown origin) expressed in HEK293 cells using [3H]acetylated human histone H4 peptide as substrate by scintillation counting.
For a further data set, the target named is Histone deacetylase 4 (Homo sapiens, UniProt P56524). The experiment in a line: Inhibition of HDAC4 (unknown origin) expressed in HEK293 cells using [3H]acetylated human histone H4 peptide as substrate by scintillation counting.
For a further data set, the target named is CYP2C18 (Homo sapiens, UniProt P33260). The experiment in a line: Activity of recombinant human CYP2C18 expressed in Escherichia coli JM109 co-expressing P450 reductase assessed as enzyme-mediated drug metabolism measured as compound remaining after 1 hr by LC-MS analysis. Type of data set: ADME. Conditions: read-out: Stability. The method, boiled down:
(§1)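 Whole E. coli cells were diluted in PSE buffer (50 mM KH2PO4, 250 mM sucrose, 0.25 mM EDTA, pH 7.4) to 100 mg/ml wet biomass. Each suspension was mixed with DL-isocitrate and substrate stock (5 mg/ml in ACN/DMSO 19:1) in aerated caps. Incubation was at 30°C, 1100 rpm for 0.5 or 1 h. Reactions were stopped with ACN/methanol (1:1) and centrifuged, and the supernatant was analysed by LC-MS.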

The target of data set [2] is T3, CYP3A4 (Homo sapiens, UniProt P08684). The data set is described as follows: Activity of recombinant human CYP3A4 expressed in Escherichia coli JM109 co-expressing P450 reductase assessed as enzyme-mediated drug metabolism measured as compound remaining after 1 hr by LC-MS analysis. The class given is ADME. Conditions: read-out: Stability. The method, boiled down: as §1

Another data set has as its target CYP1B1 (Homo sapiens, UniProt Q16678). The experiment in a line: Activity of recombinant human CYP1B1 expressed in Escherichia coli JM109 co-expressing P450 reductase assessed as enzyme-mediated drug metabolism measured as compound remaining after 1 hr by LC-MS analysis. The class given is ADME. Conditions: read-out: Stability. The method, boiled down:
as §1

The target of another data set is CYP2C8 (Homo sapiens, UniProt P10632). The experiment in a line: Activity of recombinant human CYP2C8 expressed in Escherichia coli JM109 co-expressing P450 reductase assessed as enzyme-mediated drug metabolism measured as compound remaining after 1 hr by LC-MS analysis. Type of data set: ADME. To be noted: read-out: Stability. An outline of the steps: as §1
In data set [3] the target is T4, CYP2D6 (Homo sapiens, UniProt P10635). The experiment in a line: Activity of recombinant human CYP2D6 expressed in supersomes assessed as enzyme-mediated drug metabolism measured as compound remaining at 10 uM after 1 hr by LC-MS analysis. The class given is ADME. Conditions: read-out: Stability. An outline of the steps: (§2)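 Insect-cell Supersomes coexpressing the rh P450 and rh P450 reductase were incubated with 10 µM substrate in 185 mM HEPES pH 7.5. The mix contained 6.65 mM MgCl2, 0.5 mM NADP, 2.54 mM DL-isocitrate and isocitric dehydrogenase. The reaction was started with the NADPH-regenerating system and run 1 h at 30°C without shaking. It was extracted with 1 volume ACN, centrifuged at 21,000g, and the supernatant analysed by LC-MS.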

A further data set deals with CYP3A5 (Homo sapiens, UniProt P20815). The experiment in a line: Activity of recombinant human CYP3A5 expressed in Escherichia coli JM109 co-expressing P450 reductase assessed as enzyme-mediated drug metabolism measured as compound remaining after 1 hr by LC-MS analysis. The class given is ADME. To be noted: read-out: Stability. The method, boiled down: as §1
The target in data set [4] is T3, CYP3A4. The data set is described as follows: Activity of recombinant human CYP3A4 expressed in Escherichia coli JM109 co-expressing P450 reductase assessed as enzyme-mediated drug metabolism measured as compound remaining after 1 hr by LC-MS analysis in presence of cytochrome b5. The class given is ADME. Conditions: read-out: Stability. The method, boiled down:
as §1

For data set [5], the target named is T3, CYP3A4. The experiment in a line: Activity of recombinant human CYP3A4 expressed in supersomes assessed as enzyme-mediated drug metabolism measured as compound remaining at 10 uM after 1 hr by LC-MS analysis. The class given is ADME. To be noted: read-out: Stability. An outline of the steps:
as §2

Data set [6] in a line: Drug metabolism in Escherichia coli JM109 assessed as compound remaining after 1 hr by LC-MS analysis. To be noted: read-out: Stability. Type of data set: ADME, organism-based. An outline of the steps:
as §1

For the next data set, the target named is CYP2C19 (Homo sapiens, UniProt P33261). The data set is described as follows: Activity of recombinant human CYP2C19 expressed in Escherichia coli JM109 co-expressing P450 reductase assessed as enzyme-mediated drug metabolism measured as compound remaining after 1 hr by LC-MS analysis. Conditions: read-out: Stability. Type of data set: ADME. The method, boiled down: as §1

The target of a further data set is CYP4A11 (Homo sapiens, UniProt Q02928). The data set is described as follows: Activity of recombinant human CYP4A11 expressed in Escherichia coli JM109 co-expressing P450 reductase assessed as enzyme-mediated drug metabolism measured as compound remaining after 1 hr by LC-MS analysis. Conditions: read-out: Stability. The class given is ADME. The method, boiled down:
as §1

A further data set addresses CYP2B6 (Homo sapiens, UniProt P20813). The data set is described as follows: Activity of recombinant human CYP2B6 expressed in Escherichia coli JM109 co-expressing P450 reductase assessed as enzyme-mediated drug metabolism measured as compound remaining after 1 hr by LC-MS analysis. Conditions: read-out: Stability. The class given is ADME. An outline of the steps: as §1

Data set [7] has as its target T4, CYP2D6. The experiment in a line: Activity of recombinant human CYP2D6 expressed in Escherichia coli JM109 co-expressing P450 reductase assessed as enzyme-mediated drug metabolism measured as compound remaining after 1 hr by LC-MS analysis. Type of data set: ADME. Conditions: read-out: Stability. An outline of the steps: as §1
A further data set concerns the target CYP1A1 (Homo sapiens, UniProt P04798). The data set is described as follows: Activity of recombinant human CYP1A1 expressed in Escherichia coli JM109 co-expressing P450 reductase assessed as enzyme-mediated drug metabolism measured as compound remaining after 1 hr by LC-MS analysis. Type of data set: ADME. To be noted: read-out: Stability. The method, boiled down: as §1

The next data set deals with CYP2A6 (Homo sapiens, UniProt P11509). The experiment in a line: Activity of recombinant human CYP2A6 expressed in Escherichia coli JM109 co-expressing P450 reductase assessed as enzyme-mediated drug metabolism measured as compound remaining after 1 hr by LC-MS analysis. The class given is ADME. To be noted: read-out: Stability. The method, boiled down:
as §1

A further data set concerns the target CYP2C9 (Homo sapiens, UniProt P11712). The data set is described as follows: Activity of recombinant human CYP2C9 expressed in Escherichia coli JM109 co-expressing P450 reductase assessed as enzyme-mediated drug metabolism measured as compound remaining after 1 hr by LC-MS analysis. The class given is ADME. To be noted: read-out: Stability. An outline of the steps:
as §1

Another data set addresses CYP1A2 (Homo sapiens, UniProt P05177). The data set is described as follows: Activity of recombinant human CYP1A2 expressed in Escherichia coli JM109 co-expressing P450 reductase assessed as enzyme-mediated drug metabolism measured as compound remaining after 1 hr by LC-MS analysis. Type of data set: ADME. To be noted: read-out: Stability. An outline of the steps: as §1

The target in the next data set is CYP2E1 (Homo sapiens, UniProt P05181). The experiment in a line: Activity of recombinant human CYP2E1 expressed in Escherichia coli JM109 co-expressing P450 reductase assessed as enzyme-mediated drug metabolism measured as compound remaining after 1 hr by LC-MS analysis. Conditions: read-out: Stability. The class given is ADME. The method, boiled down: as §1
Chain of CYP2E1 (P05181 whole entry): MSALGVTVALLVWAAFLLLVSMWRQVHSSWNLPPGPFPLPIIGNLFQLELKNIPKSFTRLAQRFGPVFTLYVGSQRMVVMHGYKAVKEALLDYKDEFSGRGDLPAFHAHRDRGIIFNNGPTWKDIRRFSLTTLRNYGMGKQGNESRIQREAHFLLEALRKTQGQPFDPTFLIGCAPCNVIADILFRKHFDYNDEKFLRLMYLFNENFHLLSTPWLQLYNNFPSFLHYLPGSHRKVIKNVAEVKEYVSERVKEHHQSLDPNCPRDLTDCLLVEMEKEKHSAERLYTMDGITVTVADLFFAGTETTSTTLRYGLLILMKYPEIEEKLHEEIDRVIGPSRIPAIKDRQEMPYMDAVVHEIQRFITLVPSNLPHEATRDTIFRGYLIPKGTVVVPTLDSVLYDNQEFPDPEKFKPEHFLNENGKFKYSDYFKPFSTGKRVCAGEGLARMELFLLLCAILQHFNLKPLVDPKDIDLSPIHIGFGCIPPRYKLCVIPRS

Chain of Histone deacetylase 3 (O15379 whole entry): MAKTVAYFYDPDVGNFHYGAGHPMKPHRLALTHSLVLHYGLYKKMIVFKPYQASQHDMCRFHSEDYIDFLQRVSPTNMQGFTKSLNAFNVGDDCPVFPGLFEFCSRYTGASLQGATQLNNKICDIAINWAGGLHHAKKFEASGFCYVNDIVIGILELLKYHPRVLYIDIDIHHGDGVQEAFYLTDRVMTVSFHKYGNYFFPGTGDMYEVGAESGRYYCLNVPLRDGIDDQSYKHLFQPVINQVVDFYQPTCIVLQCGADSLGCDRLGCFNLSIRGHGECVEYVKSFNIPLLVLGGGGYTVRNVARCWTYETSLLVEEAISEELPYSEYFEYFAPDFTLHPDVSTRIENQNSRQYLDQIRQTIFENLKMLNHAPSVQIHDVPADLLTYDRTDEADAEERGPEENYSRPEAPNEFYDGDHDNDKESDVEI
Chain of Histone deacetylase 2 (Q92769 whole entry): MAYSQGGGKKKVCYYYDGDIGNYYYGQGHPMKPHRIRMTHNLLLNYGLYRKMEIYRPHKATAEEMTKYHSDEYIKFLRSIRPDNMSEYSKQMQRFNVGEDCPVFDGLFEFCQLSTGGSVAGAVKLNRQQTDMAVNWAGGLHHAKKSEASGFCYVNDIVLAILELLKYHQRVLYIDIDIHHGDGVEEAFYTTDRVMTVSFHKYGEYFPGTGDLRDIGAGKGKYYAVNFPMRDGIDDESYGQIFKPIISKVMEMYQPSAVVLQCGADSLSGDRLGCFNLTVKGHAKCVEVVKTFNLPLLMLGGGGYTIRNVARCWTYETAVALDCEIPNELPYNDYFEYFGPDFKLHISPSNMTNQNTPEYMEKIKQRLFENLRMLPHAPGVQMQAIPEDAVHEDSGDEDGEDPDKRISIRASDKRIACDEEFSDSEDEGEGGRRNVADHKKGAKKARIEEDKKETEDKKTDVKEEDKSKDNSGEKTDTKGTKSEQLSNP
Chain of Histone deacetylase 1 (Q13547 whole entry): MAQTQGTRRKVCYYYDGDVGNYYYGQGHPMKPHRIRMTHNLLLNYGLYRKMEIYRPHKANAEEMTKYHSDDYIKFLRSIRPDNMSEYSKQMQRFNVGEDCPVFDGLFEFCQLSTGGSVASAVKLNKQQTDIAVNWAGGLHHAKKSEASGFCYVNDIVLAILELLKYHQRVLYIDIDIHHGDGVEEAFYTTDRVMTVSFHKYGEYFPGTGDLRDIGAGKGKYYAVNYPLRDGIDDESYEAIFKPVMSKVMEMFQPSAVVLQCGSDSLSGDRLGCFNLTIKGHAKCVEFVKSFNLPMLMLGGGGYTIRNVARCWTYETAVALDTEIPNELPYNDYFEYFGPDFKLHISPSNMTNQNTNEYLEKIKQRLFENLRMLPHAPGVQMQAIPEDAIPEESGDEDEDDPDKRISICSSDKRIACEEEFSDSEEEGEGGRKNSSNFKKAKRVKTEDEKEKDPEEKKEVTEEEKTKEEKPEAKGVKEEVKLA
Chain of Histone deacetylase 4 (P56524 whole entry): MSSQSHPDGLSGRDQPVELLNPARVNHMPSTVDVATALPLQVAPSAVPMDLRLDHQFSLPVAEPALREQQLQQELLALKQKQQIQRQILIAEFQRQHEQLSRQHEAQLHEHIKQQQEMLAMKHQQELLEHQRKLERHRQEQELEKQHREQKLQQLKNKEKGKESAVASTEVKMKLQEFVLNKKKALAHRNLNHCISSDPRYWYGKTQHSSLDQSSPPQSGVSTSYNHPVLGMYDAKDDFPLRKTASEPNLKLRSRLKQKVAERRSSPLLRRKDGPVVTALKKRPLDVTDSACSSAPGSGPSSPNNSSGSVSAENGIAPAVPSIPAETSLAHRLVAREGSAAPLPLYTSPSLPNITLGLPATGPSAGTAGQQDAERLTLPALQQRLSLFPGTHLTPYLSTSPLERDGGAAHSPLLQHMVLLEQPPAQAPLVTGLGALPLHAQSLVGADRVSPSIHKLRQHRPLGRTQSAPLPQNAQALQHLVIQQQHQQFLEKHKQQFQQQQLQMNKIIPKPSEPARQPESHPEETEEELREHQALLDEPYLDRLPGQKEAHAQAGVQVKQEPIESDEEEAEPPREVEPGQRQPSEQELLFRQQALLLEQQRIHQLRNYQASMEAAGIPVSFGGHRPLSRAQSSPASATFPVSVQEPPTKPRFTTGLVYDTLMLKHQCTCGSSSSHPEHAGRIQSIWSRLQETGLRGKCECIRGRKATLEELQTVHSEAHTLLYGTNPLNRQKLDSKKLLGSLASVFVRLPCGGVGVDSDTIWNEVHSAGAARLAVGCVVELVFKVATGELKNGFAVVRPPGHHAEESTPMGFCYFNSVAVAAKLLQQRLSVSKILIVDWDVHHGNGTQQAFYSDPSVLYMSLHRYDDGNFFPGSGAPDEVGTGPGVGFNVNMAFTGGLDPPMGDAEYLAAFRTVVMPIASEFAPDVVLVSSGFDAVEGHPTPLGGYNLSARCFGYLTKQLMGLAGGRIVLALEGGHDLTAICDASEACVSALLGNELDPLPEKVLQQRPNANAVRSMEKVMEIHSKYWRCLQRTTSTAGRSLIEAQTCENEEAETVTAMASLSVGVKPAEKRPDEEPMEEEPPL
T3 sequence (P08684 whole entry): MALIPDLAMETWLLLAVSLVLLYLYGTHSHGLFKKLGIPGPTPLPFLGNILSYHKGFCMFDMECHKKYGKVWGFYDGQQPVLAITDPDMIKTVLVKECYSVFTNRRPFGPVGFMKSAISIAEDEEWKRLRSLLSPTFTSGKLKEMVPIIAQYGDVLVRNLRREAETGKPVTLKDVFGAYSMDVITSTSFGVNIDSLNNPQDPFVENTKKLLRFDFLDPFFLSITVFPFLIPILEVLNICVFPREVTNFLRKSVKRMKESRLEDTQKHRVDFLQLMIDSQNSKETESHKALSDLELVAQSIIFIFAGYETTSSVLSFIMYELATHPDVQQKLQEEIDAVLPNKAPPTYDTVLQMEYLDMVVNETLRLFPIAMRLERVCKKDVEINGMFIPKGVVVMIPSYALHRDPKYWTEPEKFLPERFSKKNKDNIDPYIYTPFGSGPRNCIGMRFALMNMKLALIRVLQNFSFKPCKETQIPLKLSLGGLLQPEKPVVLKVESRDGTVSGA
T4 sequence (P10635 whole entry): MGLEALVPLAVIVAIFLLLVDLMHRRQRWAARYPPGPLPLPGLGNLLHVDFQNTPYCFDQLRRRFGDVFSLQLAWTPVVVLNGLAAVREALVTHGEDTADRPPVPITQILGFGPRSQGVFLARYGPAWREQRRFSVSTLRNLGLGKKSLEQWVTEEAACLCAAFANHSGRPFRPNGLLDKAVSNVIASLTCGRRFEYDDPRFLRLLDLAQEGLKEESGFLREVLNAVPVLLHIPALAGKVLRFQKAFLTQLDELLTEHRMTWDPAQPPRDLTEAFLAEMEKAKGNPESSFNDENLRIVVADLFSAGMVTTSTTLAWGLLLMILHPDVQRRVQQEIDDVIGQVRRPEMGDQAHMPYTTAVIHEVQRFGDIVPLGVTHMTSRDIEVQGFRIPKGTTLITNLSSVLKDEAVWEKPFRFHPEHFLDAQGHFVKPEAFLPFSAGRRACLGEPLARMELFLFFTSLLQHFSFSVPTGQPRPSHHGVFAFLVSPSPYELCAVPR
Chain of CYP2C19 (P33261 whole entry): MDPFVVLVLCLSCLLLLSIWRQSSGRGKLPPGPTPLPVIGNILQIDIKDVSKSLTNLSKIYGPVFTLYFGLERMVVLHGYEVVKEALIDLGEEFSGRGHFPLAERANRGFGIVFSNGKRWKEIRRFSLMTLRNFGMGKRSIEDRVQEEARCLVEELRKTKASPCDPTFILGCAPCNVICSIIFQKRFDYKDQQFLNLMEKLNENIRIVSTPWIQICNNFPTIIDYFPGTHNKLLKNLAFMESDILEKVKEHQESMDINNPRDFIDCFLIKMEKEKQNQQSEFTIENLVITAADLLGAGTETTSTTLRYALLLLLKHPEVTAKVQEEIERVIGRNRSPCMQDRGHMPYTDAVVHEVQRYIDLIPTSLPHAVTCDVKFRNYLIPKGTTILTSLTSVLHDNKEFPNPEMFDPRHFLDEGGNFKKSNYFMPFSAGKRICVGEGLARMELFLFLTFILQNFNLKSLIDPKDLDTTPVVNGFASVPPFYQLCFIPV
Chain of CYP4A11 (Q02928 whole entry): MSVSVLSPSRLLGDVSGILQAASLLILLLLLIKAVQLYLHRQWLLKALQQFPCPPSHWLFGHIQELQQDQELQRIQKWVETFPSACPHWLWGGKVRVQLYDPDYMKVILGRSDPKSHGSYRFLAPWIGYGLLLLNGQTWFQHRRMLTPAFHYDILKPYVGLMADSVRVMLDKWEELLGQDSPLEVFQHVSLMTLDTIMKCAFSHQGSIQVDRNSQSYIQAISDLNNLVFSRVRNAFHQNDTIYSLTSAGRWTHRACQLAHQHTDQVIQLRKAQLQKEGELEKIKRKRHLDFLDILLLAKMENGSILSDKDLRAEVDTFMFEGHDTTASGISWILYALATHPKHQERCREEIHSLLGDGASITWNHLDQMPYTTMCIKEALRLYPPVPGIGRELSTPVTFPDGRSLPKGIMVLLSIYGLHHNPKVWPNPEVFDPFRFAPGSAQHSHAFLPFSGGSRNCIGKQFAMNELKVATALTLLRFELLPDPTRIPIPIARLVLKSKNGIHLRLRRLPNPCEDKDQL

Turning to `C[C@@]12Nc3ccccc3[C@]1(O)CCN2Cc1ccc(/C=C/C(=O)NO)cc1`, the IC50 against Histone deacetylase 1 was 0.14 µM; in data set [1] it was 0.062 µM; against Histone deacetylase 8, 0.92 µM; against Histone deacetylase 2 it was 1.5 µM; against Histone deacetylase 3 it was 0.18 µM; at Histone deacetylase 4, 0.23 µM.

As for `C[C@@]12Nc3ccccc3[C@]1(O)CCN2Cc1ccc(/C=C/C(N)=O)cc1`, the IC50 against Histone deacetylase 1 was determined as 0.97 µM; in data set [1], 1.1 µM; at Histone deacetylase 8, 23 µM; against Histone deacetylase 2 it was 6 µM; at Histone deacetylase 3, 0.93 µM; against Histone deacetylase 4, 1 µM.

In the case of `Cc1[nH]c2cc(O)ccc2c1CCNCc1ccc(/C=C/C(N)=O)cc1`, the IC50 against Histone deacetylase 1 was determined as 4.6 µM; in data set [1] it was 4.9 µM; at Histone deacetylase 8, 6.8 µM; against Histone deacetylase 2 it was 27 µM; at Histone deacetylase 3, 3.3 µM; against Histone deacetylase 4, 4.6 µM.

Consider `Cc1[nH]c2ccccc2c1CCNCc1ccc(/C=C/C(N)=O)cc1`, for which the IC50 was 11 µM against Histone deacetylase 1; over 30 µM in data set [1]; 22 µM against Histone deacetylase 8; 29 µM against Histone deacetylase 2; 22 µM against Histone deacetylase 3; 18 µM against Histone deacetylase 4.

In the case of `Cc1[nH]c2ccccc2c1CCNCc1ccc(/C=C/C(=O)NO)cc1` [PANOBINOSTAT], the remaining at 1 h turned out to be 56% on CYP2C18; 37% on CYP3A4 [2]; 79% on CYP1B1; 63% at CYP2C8; 73% on CYP3A5; 45% at CYP3A4 [4]. Also, the remaining at 1 h turned out to be 55% in [6]; 80% at CYP2C19; 59% at CYP4A11; 62% on CYP2B6; 44% on CYP2D6 [7]; 61% on CYP1A1. Besides, the remaining at 1 h came out at 81% on CYP2A6, 34% at CYP2C9, 72% at CYP1A2 and 50% on CYP2E1. For the same compound, the remaining at 1 h, 10 µM on CYP2D6 [3] and on CYP3A4 [5] was 94% throughout.
